From ChEMBL document CHEMBL2311499, “Synthesis, antiproliferative activity and tubulin targeting effect of acridinone and dioxophenothiazine derivatives” (Eur J Med Chem, 2013)
pIC50: −log10 of the molar value. Calls of active or inactive are those of the source. The calls are words filed in the database; no cut-off is given here.

Key:
[1] = Inhibition of bovine tubulin polymerization after 1 hr; design: species or system Bos taurus
HT-29 [2] = test: Antiproliferative activity against human HT-29 cells after 72 hrs by MTT assay; type: functional, cell-based; settings: HT-29, 72 h
Method in brief: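 HT29 cells were seeded at (1.6–1.8) × 10⁴ per well in medium with 10% FBS, serum-starved after 72 h, and treated the following day for 72 h. Viability was read by MTT (4 mg/mL, 4 h, 37 °C, 5% CO₂) with SDS/HCl solubilisation and absorbance at 570 nm. IC50 is the concentration giving 50% inhibition of proliferation relative to untreated controls.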

DU-145 = test: Antiproliferative activity against human DU145 cells after 72 hrs by MTT assay; type: functional, cell-based; settings: DU-145, 72 h
Method in brief: (§1)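 MTT viability readout. Cells were seeded at (1.6–1.8) × 10⁴ per well in medium with 10% FBS. After 72 h they were serum-deprived, then treated next day with a range of concentrations. MTT (4 mg/mL) was added for 4 h at 37 °C, 5% CO₂, followed by SDS/HCl lysis and absorbance at 570 nm. IC50 is the concentration giving 50% inhibition of proliferation relative to untreated controls.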

PC-3 = test: Antiproliferative activity against human PC3 cells after 72 hrs by MTT assay; type: functional, cell-based; settings: PC-3, 72 h; method in brief: as §1
HT-29 [3] = test: Cell cycle arrest in human HT-29 cells assessed as accumulation at sub-G1 phase at 0.5 uM after 24 hrs flow cytometry; type: functional
Method in brief: (§2)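 Flow cytometry: 2.5–4 × 10⁵ cells were seeded in 6-well plates, grown 24 h, then treated for 24 h. Floating and adherent cells were pooled and fixed in cold 70% ethanol for 24 h. Results are reported as the percentage of cells in sub-G1, G1, S and G2 phases.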

HT-29 [4] = test: Cell cycle arrest in human HT-29 cells assessed as accumulation at G1 phase at 0.5 uM after 24 hrs flow cytometry; type: functional; method in brief: as §2
HT-29 [5] = test: Cell cycle arrest in human HT-29 cells assessed as accumulation at G2 phase at 0.5 uM after 24 hrs flow cytometry; type: functional; method in brief: as §2
CAL-33 [6] = test: Cell cycle arrest in human CAL33 cells assessed as accumulation at sub-G1 phase at 0.5 uM after 24 hrs flow cytometry; type: functional; method in brief: as §2
CAL-33 [7] = test: Cell cycle arrest in human CAL33 cells assessed as accumulation at G2 phase at 0.5 uM after 24 hrs flow cytometry; type: functional; method in brief: as §2
CAL-33 [8] = test: Cell cycle arrest in human CAL33 cells assessed as accumulation at S phase at 0.5 uM after 24 hrs flow cytometry; type: functional; method in brief: as §2
HT-29 [9] = test: Cell cycle arrest in human HT-29 cells assessed as accumulation at S phase at 0.5 uM after 24 hrs flow cytometry; type: functional; method in brief: as §2
CAL-33 [10] = test: Cell cycle arrest in human CAL33 cells assessed as accumulation at G1 phase at 0.5 uM after 24 hrs flow cytometry; type: functional; method in brief: as §2
HL-60 [11] = test: Antiproliferative activity against human HL60 cells after 72 hrs by MTT assay; type: functional, cell-based; settings: HL-60, 72 h; method in brief: as §1
HT-29 [12] = test: Cell cycle arrest in human HT-29 cells assessed as accumulation at sub-G1 phase at 5 uM after 24 hrs flow cytometry; type: functional; method in brief: as §2
HT-29 [13] = test: Cell cycle arrest in human HT-29 cells assessed as accumulation at G1 phase at 5 uM after 24 hrs flow cytometry; type: functional; method in brief: as §2
HL-60 [14] = test: Cell cycle arrest in human HL60 cells assessed as accumulation at G1 phase at 5 uM after 24 hrs flow cytometry; type: functional; method in brief: as §2
[15] = biological target: DNA topoisomerase 2-alpha (Homo sapiens) (UniProt P11388); test: Inhibition of human topoisomerase 2-mediated supercoiled plasmid DNA cleavage at 50 uM after 30 min by agarose gel electrophoresis
Sequence of DNA topoisomerase 2-alpha (Homo sapiens) (P11388 whole entry): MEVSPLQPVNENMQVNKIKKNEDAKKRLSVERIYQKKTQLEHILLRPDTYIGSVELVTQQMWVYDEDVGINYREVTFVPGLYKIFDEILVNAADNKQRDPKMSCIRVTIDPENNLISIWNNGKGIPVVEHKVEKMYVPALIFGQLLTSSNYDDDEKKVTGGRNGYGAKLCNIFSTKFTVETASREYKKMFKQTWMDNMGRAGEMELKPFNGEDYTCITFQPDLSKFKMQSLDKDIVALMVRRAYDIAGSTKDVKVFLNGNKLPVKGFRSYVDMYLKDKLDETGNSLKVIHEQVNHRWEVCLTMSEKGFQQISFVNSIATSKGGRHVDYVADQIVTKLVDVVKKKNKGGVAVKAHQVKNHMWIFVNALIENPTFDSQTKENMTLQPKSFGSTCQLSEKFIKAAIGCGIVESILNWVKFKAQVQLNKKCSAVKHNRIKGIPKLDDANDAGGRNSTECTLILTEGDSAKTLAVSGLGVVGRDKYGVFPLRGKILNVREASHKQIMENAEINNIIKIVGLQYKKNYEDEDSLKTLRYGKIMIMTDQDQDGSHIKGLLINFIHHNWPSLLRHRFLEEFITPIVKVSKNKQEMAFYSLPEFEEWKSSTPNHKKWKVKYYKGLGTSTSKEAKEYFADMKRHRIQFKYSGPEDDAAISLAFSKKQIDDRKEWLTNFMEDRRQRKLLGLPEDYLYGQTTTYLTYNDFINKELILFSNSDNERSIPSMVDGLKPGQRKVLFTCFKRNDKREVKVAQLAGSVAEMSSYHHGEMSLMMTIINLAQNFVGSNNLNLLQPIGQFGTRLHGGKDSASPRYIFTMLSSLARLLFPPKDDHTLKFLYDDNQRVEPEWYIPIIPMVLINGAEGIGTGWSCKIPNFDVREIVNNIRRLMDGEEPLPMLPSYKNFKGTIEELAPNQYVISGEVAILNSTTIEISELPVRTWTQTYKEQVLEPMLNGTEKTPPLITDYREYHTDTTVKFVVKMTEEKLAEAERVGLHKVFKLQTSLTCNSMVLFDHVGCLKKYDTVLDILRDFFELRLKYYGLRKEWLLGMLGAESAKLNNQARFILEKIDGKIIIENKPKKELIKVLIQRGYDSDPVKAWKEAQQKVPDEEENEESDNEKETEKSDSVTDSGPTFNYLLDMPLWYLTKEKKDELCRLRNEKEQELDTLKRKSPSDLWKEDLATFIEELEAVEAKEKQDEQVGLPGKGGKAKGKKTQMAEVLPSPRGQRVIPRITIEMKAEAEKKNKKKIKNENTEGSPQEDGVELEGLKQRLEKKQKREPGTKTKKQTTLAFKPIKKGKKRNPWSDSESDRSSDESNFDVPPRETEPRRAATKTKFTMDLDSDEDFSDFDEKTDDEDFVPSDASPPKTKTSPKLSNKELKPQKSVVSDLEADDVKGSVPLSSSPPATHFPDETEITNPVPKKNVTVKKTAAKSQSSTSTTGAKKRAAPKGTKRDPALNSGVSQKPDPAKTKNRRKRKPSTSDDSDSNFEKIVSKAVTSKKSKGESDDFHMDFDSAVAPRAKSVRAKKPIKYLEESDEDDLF

HL-60 [16] = test: Cell cycle arrest in human HL60 cells assessed as accumulation at S phase at 0.5 uM after 24 hrs flow cytometry; type: functional; method in brief: as §2
HT-29 [17] = test: Cell cycle arrest in human HT-29 cells assessed as accumulation at G2 phase at 5 uM after 24 hrs flow cytometry; type: functional; method in brief: as §2
HL-60 [18] = test: Cell cycle arrest in human HL60 cells assessed as accumulation at G2 phase at 5 uM after 24 hrs flow cytometry; type: functional; method in brief: as §2
HL-60 [19] = test: Cell cycle arrest in human HL60 cells assessed as accumulation at G1 phase at 0.5 uM after 24 hrs flow cytometry; type: functional; method in brief: as §2
HL-60 [20] = test: Cell cycle arrest in human HL60 cells assessed as accumulation at S phase at 5 uM after 24 hrs flow cytometry; type: functional; method in brief: as §2
HL-60 [21] = test: Cell cycle arrest in human HL60 cells assessed as accumulation at sub-G1 phase at 0.5 uM after 24 hrs flow cytometry; type: functional; method in brief: as §2
CAL-33 [22] = test: Antiproliferative activity against human CAL33 cells after 72 hrs by MTT assay; type: functional, cell-based; settings: CAL-33, 72 h; method in brief: as §1
HT-29 [23] = test: Cell cycle arrest in human HT-29 cells assessed as accumulation at S phase at 5 uM after 24 hrs flow cytometry; type: functional; method in brief: as §2
HL-60 [24] = test: Cell cycle arrest in human HL60 cells assessed as accumulation at sub-G1 phase at 5 uM after 24 hrs flow cytometry; type: functional; method in brief: as §2
HL-60 [25] = test: Cell cycle arrest in human HL60 cells assessed as accumulation at G2 phase at 0.5 uM after 24 hrs flow cytometry; type: functional; method in brief: as §2
CAL-33 [26] = test: Cell cycle arrest in human CAL33 cells assessed as accumulation at G2 phase at 0.5 uM after 24 hrs flow cytometry
CAL-33 [27] = test: Cell cycle arrest in human CAL33 cells assessed as accumulation at G2 phase at 5 uM after 24 hrs flow cytometry; type: functional; method in brief: as §2
CAL-33 [28] = test: Cell cycle arrest in human CAL33 cells assessed as accumulation at S phase at 5 uM after 24 hrs flow cytometry; type: functional; method in brief: as §2
CAL-33 [29] = test: Cell cycle arrest in human CAL33 cells assessed as accumulation at sub-G1 phase at 5 uM after 24 hrs flow cytometry; type: functional; method in brief: as §2
CAL-33 [30] = test: Cell cycle arrest in human CAL33 cells assessed as accumulation at G1 phase at 5 uM after 24 hrs flow cytometry; type: functional; method in brief: as §2

O=c1c2ccccc2[nH]c2c(CCc3ccc(O)c(O)c3)cccc12
pIC50 [1]: < 5.00
pIC50 (HT-29 [2]): < 4.30

COc1ccc(CCN2C=CC=C3C2=Nc2ccccc2OS3(=O)=O)cc1
pIC50 [1]: 5.62
pIC50 (DU-145): 7.77
pIC50 (HT-29 [2]): 7.62
pIC50 (PC-3): 6.32

COc1ccc(CCc2cccc3c(=O)c4ccccc4[nH]c23)cc1O
pIC50 [1]: 6.29
pIC50 (HT-29 [2]): 4.92

COc1ccc(CCc2cccc3c2Nc2ccccc2S3(=O)=O)cc1O
pIC50 [1]: 5.90
pIC50 (HT-29 [2]): 5.14

CC[C@]1(O)C[C@H]2CN(CCc3c([nH]c4ccccc34)[C@@](C(=O)OC)(c3cc4c(cc3OC)N(C=O)[C@H]3[C@@](O)(C(=O)OC)[C@H](OC(C)=O)[C@]5(CC)C=CCN6CC[C@]43[C@@H]65)C2)C1 [VINCRISTINE]
Activity (HT-29 [3]): 5.97%
Activity (HT-29 [4]): 16.43%
Activity (HT-29 [5]): 72.53%
Activity (CAL-33 [6]): 20.5%
Activity (CAL-33 [7]): 72.5%
Activity (CAL-33 [8]): 17.13%
Activity (HT-29 [9]): 4.65%
Activity (CAL-33 [10]): 14.29%

COc1ccc(S(=O)(=O)Nc2cccnc2Nc2ccc(O)cc2)cc1 [ABT-751]
pIC50 [1]: 5.66
pIC50 (HT-29 [2]): 6.68

COc1cc(CCc2cccc3c2Nc2ccccc2S3(=O)=O)cc(OC)c1OC
pIC50 [1]: < 5.00
pIC50 (HT-29 [2]): < 4.00

O=S1(=O)c2ccccc2Nc2c(CCc3ccc(O)c(O)c3)cccc21
pIC50 [1]: < 5.00
pIC50 (HT-29 [2]): < 4.00

COc1ccc(CCc2cccc3c2Nc2ccccc2S3(=O)=O)cc1
pIC50 (HL-60 [11]): 5.78
Activity (HT-29 [12]): 0.47%
Activity (HT-29 [3]): 1.63%
Activity (HT-29 [4]): 73.56%
Activity (HT-29 [13]): 8.63%
pIC50 [1]: < 5.00
Activity (HL-60 [14]): 26.83%
inhibition [15]: Active
Activity (HL-60 [16]): 21.83%
pIC50 (DU-145): 6.09
pIC50 (HT-29 [2]): 6.06
Activity (HT-29 [17]): 87.92%
Activity (HL-60 [18]): 14.77%
Activity (HL-60 [19]): 57.66%
pIC50 (PC-3): < 4.30
Activity (HL-60 [20]): 24.77%
Activity (HT-29 [9]): 8.63%
Activity (HL-60 [21]): 8.22%
pIC50 (CAL-33 [22]): 6.20
Activity (HT-29 [23]): 2.46%
Activity (HL-60 [24]): 34.12%
Activity (HL-60 [25]): 12.4%
Activity (CAL-33 [26]): 15.95%

COc1cc(CCc2cccc3c(=O)c4ccccc4[nH]c23)cc(OC)c1OC
pIC50 (HL-60 [11]): < 4.30
pIC50 [1]: < 5.00
inhibition [15]: Active
pIC50 (DU-145): < 4.00
pIC50 (HT-29 [2]): < 4.00
pIC50 (PC-3): < 4.00
pIC50 (CAL-33 [22]): < 4.00

CCC1=C[C@@H]2CN(C1)Cc1c([nH]c3ccccc13)[C@@](C(=O)OC)(c1cc3c(cc1OC)N(C)[C@H]1[C@@](O)(C(=O)OC)[C@H](OC(C)=O)[C@]4(CC)C=CCN5CC[C@]31[C@@H]54)C2 [VINORELBINE]
Activity (HT-29 [3]): 1.39%
Activity (HT-29 [4]): 21.42%
Activity (HT-29 [5]): 72.85%
Activity (CAL-33 [6]): 24.44%
Activity (CAL-33 [7]): 72.8%
Activity (CAL-33 [8]): 17.62%
Activity (HT-29 [9]): 3.41%
Activity (CAL-33 [10]): 9.96%

COc1ccc(CCc2cccc3c2Nc2ccccc2S3(=O)=O)cc1OC
pIC50 [1]: < 5.00
pIC50 (HT-29 [2]): < 4.30

COc1ccc(CCc2cccc3c(=O)c4ccccc4[nH]c23)cc1
pIC50 (HL-60 [11]): 7.00
Activity (HT-29 [12]): 0.83%
Activity (HT-29 [3]): 0.65%
Activity (HT-29 [4]): 14.55%
Activity (HT-29 [5]): 81.81%
Activity (HT-29 [13]): 21.11%
pIC50 [1]: < 5.00
Activity (CAL-33 [27]): 35.16%
Activity (HL-60 [14]): 24.4%
Activity (CAL-33 [28]): 33.12%
inhibition [15]: Active
Activity (CAL-33 [6]): 9.84%
Activity (CAL-33 [7]): 57.42%
Activity (HL-60 [16]): 18.5%
pIC50 (DU-145): 7.30
pIC50 (HT-29 [2]): 7.29
Activity (HT-29 [17]): 73.1%
Activity (CAL-33 [8]): 28.46%
Activity (HL-60 [18]): 15.2%
Activity (HL-60 [19]): 25.15%
pIC50 (PC-3): 6.12
Activity (HL-60 [20]): 26.55%
Activity (HT-29 [9]): 2.75%
Activity (HL-60 [21]): 37.16%
pIC50 (CAL-33 [22]): 7.43
Activity (HT-29 [23]): 4.6%
Activity (HL-60 [24]): 34.34%
Activity (CAL-33 [10]): 4%
Activity (CAL-33 [29]): 22.73%
Activity (HL-60 [25]): 19.58%
Activity (CAL-33 [30]): 8.35%

CC(=O)O[C@@]12CO[C@@H]1C[C@H](O)[C@@]1(C)C(=O)[C@H](O)C3=C(C)[C@@H](OC(=O)[C@H](O)[C@@H](NC(=O)OC(C)(C)C)c4ccccc4)C[C@@](O)([C@@H](OC(=O)c4ccccc4)[C@H]21)C3(C)C.O.O.O [DOCETAXEL]
Activity (HT-29 [3]): 0.86%
Activity (HT-29 [4]): 7.85%
Activity (HT-29 [5]): 88.24%
Activity (CAL-33 [6]): 17.11%
Activity (CAL-33 [7]): 88.2%
Activity (CAL-33 [8]): 15.41%
Activity (HT-29 [9]): 2.76%
Activity (CAL-33 [10]): 4.99%

COc1ccc(CCc2cccc3c(=O)c4ccccc4[nH]c23)cc1OC
pIC50 [1]: < 5.00
pIC50 (HT-29 [2]): < 4.30
